Measured values from ChEMBL document CHEMBL2331331 (J Med Chem, 2013).
Active and inactive are the calls of the source. The calls are words filed in the database; no cut-off is given here.

How the values were obtained:
[1] = Oral bioavailability in Sprague-Dawley rat at 10 mg/kg/day; type: ADME, organism-based; settings: in vivo
Procedure, shortened: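 Sprague-Dawley rats, five per group, were dosed orally at 10 mg/kg. Plasma was sampled through jugular vein cannulation. Drug levels were measured by liquid–liquid extraction followed by LC–MS.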

MV4-11 [2] = experiment: Antitumor activity against FLT3-ITD-positive human MV4-11 cells xenografted in NOD-SCID mouse assessed as tumor growth inhibition at 10 mg/kg/day, po after 3 days by Ki67 staining-based light microscopic analysis relative to vehicle-treated control; type: functional, organism-based
Procedure, shortened: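 Mice (NOD-SCID) bearing sc MV4-11 tumors given 10 mg/kg/d by oral gavage. Tumors removed after 2–4 days and formalin-fixed. Sections immunostained for Ki67 (proliferation) or p-STAT5, or TUNEL-stained (apoptosis). Imaged by light microscopy and compared with vehicle group.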

Mus musculus = experiment: Toxicity in NOD-SCID mouse xenografted with FLT3-ITD-positive human MV4-11 cells assessed as body weight loss at 1 to 10 mg/kg/day, po administered 18 days measured every 3 days for 18 days; type: organism-based; set-up: route oral; settings: in vivo, 432 h
Procedure, shortened: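 NOD-SCID mice, 5–6 weeks old, received 100 μL of MV4-11 cells sc (1 × 10⁸/mL in serum-free medium). At 300–500 mm³ tumors, mice were grouped (six per group) and gavaged once daily for 18 days at 1, 3 or 10 mg/kg/d. Vehicle was 12.5% castor oil, 12.5% ethanol and 75% water. Body weights were tracked; tumors were measured every 3 d.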

MV4-11 [3] = experiment: Antitumor activity against FLT3-ITD-positive human MV4-11 cells xenografted in NOD-SCID mouse assessed as tumor regression at 10 mg/kg/day, po administered 18 days measured every 3 days for 18 days; type: functional, organism-based
Procedure, shortened: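 NOD-SCID mice (5–6 weeks) implanted sc with 1 × 10⁸/mL MV4-11 cells (100 μL) in serum-free medium. Grouped at 300–500 mm³, six per group, then dosed orally once daily for 18 days. Vehicle was 12.5% castor oil, 12.5% ethanol, 75% water. Tumor volume = long × short²/2, measured every 3 d.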

[4] = target: T1, Receptor-type tyrosine-protein kinase FLT3 (Homo sapiens, UniProt P36888); experiment: Inhibition of FLT3 in human MV4-11 cells assessed as inhibition of Erk1/2 phosphorylation after 20 hrs by Western blotting analysis; type: cell-based
T1 sequence (P36888 whole entry): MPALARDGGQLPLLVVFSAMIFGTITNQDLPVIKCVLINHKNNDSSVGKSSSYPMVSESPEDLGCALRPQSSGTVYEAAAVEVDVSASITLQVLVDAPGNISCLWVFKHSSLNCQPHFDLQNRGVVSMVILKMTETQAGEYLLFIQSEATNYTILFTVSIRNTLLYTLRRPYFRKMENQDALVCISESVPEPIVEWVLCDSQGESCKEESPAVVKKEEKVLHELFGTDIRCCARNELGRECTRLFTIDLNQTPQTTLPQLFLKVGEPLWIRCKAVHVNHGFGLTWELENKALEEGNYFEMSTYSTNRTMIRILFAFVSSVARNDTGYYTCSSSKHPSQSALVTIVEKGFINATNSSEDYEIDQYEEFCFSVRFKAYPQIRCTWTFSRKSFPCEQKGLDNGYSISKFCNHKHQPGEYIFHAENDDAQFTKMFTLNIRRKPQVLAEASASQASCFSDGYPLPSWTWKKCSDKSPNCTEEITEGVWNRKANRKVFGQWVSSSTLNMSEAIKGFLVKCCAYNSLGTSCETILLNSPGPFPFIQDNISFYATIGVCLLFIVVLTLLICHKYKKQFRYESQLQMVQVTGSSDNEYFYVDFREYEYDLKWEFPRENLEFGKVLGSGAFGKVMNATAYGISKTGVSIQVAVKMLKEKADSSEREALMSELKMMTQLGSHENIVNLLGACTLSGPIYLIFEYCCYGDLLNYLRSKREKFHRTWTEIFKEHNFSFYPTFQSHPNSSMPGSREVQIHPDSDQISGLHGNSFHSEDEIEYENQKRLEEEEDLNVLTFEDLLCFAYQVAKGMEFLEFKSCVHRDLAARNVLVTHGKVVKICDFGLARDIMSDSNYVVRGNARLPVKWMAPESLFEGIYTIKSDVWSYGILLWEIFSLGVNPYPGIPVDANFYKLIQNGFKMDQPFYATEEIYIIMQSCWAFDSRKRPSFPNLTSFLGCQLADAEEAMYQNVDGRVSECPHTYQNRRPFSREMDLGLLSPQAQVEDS

MV4-11 [5] = experiment: Induction of apoptosis in human MV4-11 cells assessed as early apoptotic cells at 0.03 uM after 24 hrs by annexin V-FITC/propidium iodide staining-based FACS flow cytometric analysis (reference value: 1.61%); type: functional
MV4-11 [6] = experiment: Induction of apoptosis in human MV4-11 cells assessed as early apoptotic cells at 0.01 uM after 24 hrs by annexin V-FITC/propidium iodide staining-based FACS flow cytometric analysis (reference value: 1.61%); type: functional
MV4-11 [7] = experiment: Induction of apoptosis in human MV4-11 cells assessed as late apoptotic cells at 0.01 uM after 24 hrs by annexin V-FITC/propidium iodide staining-based FACS flow cytometric analysis (reference value: 4.28%); type: functional
MV4-11 [8] = experiment: Induction of apoptosis in human MV4-11 cells assessed as late apoptotic cells at 0.001 uM after 24 hrs by annexin V-FITC/propidium iodide staining-based FACS flow cytometric analysis (reference value: 4.28%); type: functional
LoVo = experiment: Cytotoxicity against human LoVo cells assessed as growth inhibition after 72 hrs by MTT assay
A549 = experiment: Cytotoxicity against human A549 cells assessed as growth inhibition after 72 hrs by MTT assay; settings: A549, 72 h
TT = experiment: Cytotoxicity against human TT cells assessed as growth inhibition after 72 hrs by MTT assay
K562 = experiment: Cytotoxicity against human K562 cells assessed as growth inhibition after 72 hrs by MTT assay; settings: K562, 72 h
[9] = Inhibition of ERK (unknown origin); set-up: species or system Homo sapiens
[10] = target: Serine/threonine-protein kinase PAK 2 (Homo sapiens, UniProt Q13177); experiment: Inhibition of PAK2 (unknown origin)
Sequence of Serine/threonine-protein kinase PAK 2 (Q13177 whole entry): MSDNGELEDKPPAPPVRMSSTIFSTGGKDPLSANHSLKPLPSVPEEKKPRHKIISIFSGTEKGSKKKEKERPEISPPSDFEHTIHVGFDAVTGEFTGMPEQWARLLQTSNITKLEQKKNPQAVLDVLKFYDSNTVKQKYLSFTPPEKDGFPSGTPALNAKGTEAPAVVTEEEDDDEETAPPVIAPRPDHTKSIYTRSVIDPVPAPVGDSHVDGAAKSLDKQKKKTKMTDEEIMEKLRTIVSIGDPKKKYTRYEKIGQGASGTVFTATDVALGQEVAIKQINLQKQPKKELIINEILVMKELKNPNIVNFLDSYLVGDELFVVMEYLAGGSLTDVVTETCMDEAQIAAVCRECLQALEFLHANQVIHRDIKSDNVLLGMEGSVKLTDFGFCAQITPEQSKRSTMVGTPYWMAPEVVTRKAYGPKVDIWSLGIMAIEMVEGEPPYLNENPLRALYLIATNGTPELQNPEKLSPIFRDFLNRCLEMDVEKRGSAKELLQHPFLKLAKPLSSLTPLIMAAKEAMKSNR

[11] = target: Mitogen-activated protein kinase kinase kinase 9 (Homo sapiens, UniProt P80192); experiment: Inhibition of MLK1 (unknown origin)
Sequence of Mitogen-activated protein kinase kinase kinase 9 (P80192 whole entry): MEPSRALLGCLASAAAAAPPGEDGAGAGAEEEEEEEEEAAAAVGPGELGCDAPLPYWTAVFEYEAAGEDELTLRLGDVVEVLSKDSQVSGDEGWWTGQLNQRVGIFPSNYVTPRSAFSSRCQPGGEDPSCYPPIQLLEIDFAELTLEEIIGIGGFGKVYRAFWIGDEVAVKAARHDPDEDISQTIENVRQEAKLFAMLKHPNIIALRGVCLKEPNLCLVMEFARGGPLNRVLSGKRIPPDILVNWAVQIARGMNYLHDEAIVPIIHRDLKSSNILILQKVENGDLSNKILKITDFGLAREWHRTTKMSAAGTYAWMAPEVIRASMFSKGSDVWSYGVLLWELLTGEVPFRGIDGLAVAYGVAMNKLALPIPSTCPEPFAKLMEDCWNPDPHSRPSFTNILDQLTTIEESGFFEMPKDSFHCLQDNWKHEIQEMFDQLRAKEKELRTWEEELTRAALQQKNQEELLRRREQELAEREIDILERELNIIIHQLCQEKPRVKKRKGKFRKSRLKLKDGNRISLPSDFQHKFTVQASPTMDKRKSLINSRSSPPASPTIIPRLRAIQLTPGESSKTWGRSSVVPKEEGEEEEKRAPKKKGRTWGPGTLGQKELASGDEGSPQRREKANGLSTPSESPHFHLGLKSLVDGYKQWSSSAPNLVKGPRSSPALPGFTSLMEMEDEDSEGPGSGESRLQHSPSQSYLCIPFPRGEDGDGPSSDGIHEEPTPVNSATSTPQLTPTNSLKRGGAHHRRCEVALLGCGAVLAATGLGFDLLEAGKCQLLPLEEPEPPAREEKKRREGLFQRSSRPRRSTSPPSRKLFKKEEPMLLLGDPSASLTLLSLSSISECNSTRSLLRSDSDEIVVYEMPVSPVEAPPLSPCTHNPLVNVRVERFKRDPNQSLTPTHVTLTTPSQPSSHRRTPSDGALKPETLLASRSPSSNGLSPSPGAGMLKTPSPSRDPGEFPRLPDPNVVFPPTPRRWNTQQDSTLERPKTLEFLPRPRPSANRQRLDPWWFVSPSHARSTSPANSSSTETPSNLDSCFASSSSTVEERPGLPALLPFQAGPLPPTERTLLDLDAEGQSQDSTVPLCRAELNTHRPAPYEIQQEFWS

[12] = target: Serine/threonine-protein kinase/endoribonuclease IRE1 (Homo sapiens, UniProt O75460); experiment: Inhibition of ERN1 (unknown origin)
Sequence of Serine/threonine-protein kinase/endoribonuclease IRE1 (O75460 whole entry): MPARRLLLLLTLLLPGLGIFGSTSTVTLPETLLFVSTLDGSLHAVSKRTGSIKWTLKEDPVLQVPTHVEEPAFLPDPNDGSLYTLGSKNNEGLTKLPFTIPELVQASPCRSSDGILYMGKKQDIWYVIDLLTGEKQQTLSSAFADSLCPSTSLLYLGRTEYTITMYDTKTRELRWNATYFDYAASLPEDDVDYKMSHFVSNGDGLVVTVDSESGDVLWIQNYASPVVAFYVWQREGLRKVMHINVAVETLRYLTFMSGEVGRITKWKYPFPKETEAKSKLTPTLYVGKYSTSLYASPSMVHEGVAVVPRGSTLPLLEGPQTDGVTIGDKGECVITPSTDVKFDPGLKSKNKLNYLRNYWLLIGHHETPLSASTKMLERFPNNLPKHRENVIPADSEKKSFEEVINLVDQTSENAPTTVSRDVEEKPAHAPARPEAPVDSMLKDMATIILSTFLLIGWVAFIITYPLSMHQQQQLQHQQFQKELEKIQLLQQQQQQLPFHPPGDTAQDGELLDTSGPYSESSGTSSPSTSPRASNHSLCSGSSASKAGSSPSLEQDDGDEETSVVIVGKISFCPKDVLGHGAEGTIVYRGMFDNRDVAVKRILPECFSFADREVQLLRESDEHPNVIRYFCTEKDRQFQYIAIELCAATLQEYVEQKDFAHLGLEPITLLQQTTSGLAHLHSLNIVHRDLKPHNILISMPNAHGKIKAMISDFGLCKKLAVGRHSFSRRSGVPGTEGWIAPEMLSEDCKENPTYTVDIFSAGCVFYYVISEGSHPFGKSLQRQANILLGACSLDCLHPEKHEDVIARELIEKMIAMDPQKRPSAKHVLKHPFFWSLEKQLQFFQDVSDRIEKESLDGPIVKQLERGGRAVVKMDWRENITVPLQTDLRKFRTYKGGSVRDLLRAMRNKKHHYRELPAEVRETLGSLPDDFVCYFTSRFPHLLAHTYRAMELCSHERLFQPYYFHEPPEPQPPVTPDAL

[13] = target: Insulin-like growth factor 1 receptor (Homo sapiens, UniProt P08069); experiment: Inhibition of IGF1R (unknown origin)
Sequence of Insulin-like growth factor 1 receptor (P08069 31-736 limits assumed): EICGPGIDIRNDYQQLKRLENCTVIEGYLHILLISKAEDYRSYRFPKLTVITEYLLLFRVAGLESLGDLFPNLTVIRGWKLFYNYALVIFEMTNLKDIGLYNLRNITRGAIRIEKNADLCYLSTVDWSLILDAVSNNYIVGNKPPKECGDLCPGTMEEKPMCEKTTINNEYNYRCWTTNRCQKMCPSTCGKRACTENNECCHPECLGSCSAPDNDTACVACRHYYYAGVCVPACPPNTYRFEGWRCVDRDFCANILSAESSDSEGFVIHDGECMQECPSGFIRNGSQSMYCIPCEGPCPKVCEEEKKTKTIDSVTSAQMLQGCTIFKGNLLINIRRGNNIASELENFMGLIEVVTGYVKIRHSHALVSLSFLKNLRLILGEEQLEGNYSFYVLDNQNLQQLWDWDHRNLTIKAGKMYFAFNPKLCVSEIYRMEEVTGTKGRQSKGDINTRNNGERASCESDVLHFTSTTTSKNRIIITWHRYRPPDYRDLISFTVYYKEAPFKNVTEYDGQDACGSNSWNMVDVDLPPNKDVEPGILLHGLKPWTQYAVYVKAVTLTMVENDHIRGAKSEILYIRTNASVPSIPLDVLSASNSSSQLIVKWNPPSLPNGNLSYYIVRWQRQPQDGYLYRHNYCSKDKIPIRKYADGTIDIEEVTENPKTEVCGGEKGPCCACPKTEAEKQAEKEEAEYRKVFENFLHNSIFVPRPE
Sequence of Insulin-like growth factor 1 receptor (P08069 741-1367 limits assumed): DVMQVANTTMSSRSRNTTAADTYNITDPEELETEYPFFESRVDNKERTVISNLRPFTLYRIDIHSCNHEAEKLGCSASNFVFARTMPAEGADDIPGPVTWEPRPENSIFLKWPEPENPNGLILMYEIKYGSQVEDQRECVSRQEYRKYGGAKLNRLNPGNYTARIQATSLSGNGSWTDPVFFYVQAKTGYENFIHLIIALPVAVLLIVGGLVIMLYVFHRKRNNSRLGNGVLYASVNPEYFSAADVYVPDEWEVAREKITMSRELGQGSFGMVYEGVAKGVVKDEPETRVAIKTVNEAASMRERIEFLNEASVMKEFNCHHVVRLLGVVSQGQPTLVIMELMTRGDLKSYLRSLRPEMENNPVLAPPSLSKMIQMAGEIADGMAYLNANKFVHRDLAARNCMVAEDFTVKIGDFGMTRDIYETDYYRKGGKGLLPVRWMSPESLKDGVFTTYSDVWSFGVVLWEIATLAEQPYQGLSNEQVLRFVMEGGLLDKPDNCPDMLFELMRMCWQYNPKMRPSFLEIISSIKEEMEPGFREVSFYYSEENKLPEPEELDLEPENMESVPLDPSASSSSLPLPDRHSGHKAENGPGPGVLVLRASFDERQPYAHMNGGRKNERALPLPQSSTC

Aurora kinase A = Aurora kinase A (Homo sapiens, UniProt O14965); experiment: Inhibition of aurora-A (unknown origin)
Sequence of Aurora kinase A (O14965 whole entry): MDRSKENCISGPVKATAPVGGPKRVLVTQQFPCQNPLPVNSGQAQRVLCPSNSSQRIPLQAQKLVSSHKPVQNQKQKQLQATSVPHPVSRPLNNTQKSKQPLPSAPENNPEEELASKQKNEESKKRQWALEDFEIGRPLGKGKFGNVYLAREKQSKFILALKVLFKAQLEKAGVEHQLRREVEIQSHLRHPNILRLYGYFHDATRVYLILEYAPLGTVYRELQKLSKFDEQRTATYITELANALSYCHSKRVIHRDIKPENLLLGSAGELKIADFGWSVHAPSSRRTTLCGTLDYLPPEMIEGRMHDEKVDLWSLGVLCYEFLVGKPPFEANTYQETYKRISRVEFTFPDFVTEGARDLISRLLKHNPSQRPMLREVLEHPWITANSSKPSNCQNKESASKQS

[14] = target: Tyrosine-protein kinase SYK (Homo sapiens, UniProt P43405); experiment: Inhibition of SYK (unknown origin)
[15] = target: Receptor tyrosine-protein kinase erbB-4 (Homo sapiens, UniProt Q15303); experiment: Inhibition of ERBB4 (unknown origin)
[16] = target: Vascular endothelial growth factor receptor 2 (Homo sapiens, UniProt P35968); experiment: Inhibition of VEGFR2 (unknown origin)

Which results are given for `O=C(Nc1ccc(Oc2ncnc3[nH]ncc23)cc1)Nc1ccc(Cl)c(C(F)(F)F)c1`?
bioavailability [1]: 66.7%; TGI (MV4-11 [2]): Active; Activity (Mus musculus): Non-toxic; Activity (MV4-11 [3]): Active; IC50 [4]: 0.001 µM; Activity (MV4-11 [5]): 8.93%; Activity (MV4-11 [6]): 5.88%; Activity (MV4-11 [7]): 9.64%; Activity (MV4-11 [8]): 5.5%; IC50 (LoVo): > 10 µM; IC50 (A549): > 10 µM; IC50 (TT): 3.42 µM; IC50 (K562): > 10 µM; IC50 [9]: > 10 µM; IC50 [10]: > 10 µM; IC50 [11]: > 10 µM; IC50 [12]: > 10 µM; IC50 [13]: > 10 µM; IC50 (Aurora kinase A): > 10 µM; IC50 [14]: > 10 µM; IC50 [15]: > 10 µM; IC50 [16]: 0.012 µM
